From ChEMBL document CHEMBL2069181, “In vitro and in vivo trypanosomicidal activity of pyrazole-containing macrocyclic and macrobicyclic polyamines: their action on acute and chronic phases of Chagas disease” (J Med Chem, 2012)
Calls of active or inactive are those of the source.

Experiments:
Trypanosoma cruzi [1] = assay: Antitrypanosomal activity against Trypanosoma cruzi infected in BALB/c mouse assessed as reduction in parasitemia at 1 mg/kg, ip dosed for 5 days measured on day 30 post infection; assay type: functional; parameters: scale not given: the % may be the effect or the level left; conditions: route intraperitoneal
In short: (§1)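 Female BALB/c mice infected with trypomastigotes, dosed ip at 1 mg/kg/day on days 5–10 postinfection; vehicle controls. Mandibular vein blood (5 μL) diluted in citrate/lysis buffer pH 7.2; parasites counted under immersion objective every 2 days from day 5 to 30, as parasites/mL.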

Mus musculus [2] = assay: Toxicity in BALB/c mouse liver infected with Trypanosoma cruzi assessed as granulomas with limphocitic infiltration at 5 mg/kg, ip after 120 days postinfection by Histopathological analysis; assay type: organism-based; parameters: dose 5 mg/kg, route intraperitoneal; conditions: in vivo, 2880 h
In short: (§2)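 Livers removed at 120 days postinfection, fixed in 10% buffered formalin, paraffin-embedded, 4–5 μm sections stained with H&E and Masson's trichrome. Blinded scoring of at least 30 fields per slide, 0 (none) to 5 (severe).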

Trypanosoma cruzi [3] = assay: Trypanosomicidal activity against Trypanosoma cruzi SN3 amastigote infected in Vero cells after 72 hrs by Giemsa staining method; assay type: functional, organism-based
In short: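 Vero cells seeded at 1 × 10^4/well on coverslips, grown 2 days, infected with metacyclic forms (10:1) for 24 h, washed, then treated at 1–100 μM for 72 h in RPMI/10% FBS. Amastigote reduction scored on methanol-fixed Giemsa-stained slides; four determinations; IC50.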

Mus musculus [4] = assay: Toxicity in BALB/c mouse liver infected with Trypanosoma cruzi assessed as lymphocytic infiltrations in portal tracts at 5 mg/kg, ip after 120 days postinfection Histopathological analysis; assay type: organism-based; parameters: dose 5 mg/kg, route intraperitoneal; conditions: in vivo, 2880 h; in short: as §2
Trypanosoma cruzi [5] = assay: Trypanosomicidal activity against Trypanosoma cruzi infected in Vero cells assessed as reduction in trypomastigotes in culture medium after 10 days by Giemsa staining method; assay type: functional; parameters: scale not given: the % may be the effect or the level left
In short: (§3)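 Vero cells infected with metacyclic forms (10:1); compounds at IC25 added at infection for 12 h at 37 °C, then washed out and cultures grown 10 days with medium renewed every 48 h. Infected cells and amastigotes per cell counted in >100 host cells on Giemsa-stained slides; trypomastigotes in medium counted; mean of four determinations.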

Mus musculus [6] = assay: Toxicity in BALB/c mouse liver infected with Trypanosoma cruzi assessed as blood vessels with thickened walls at 5 mg/kg, ip after 120 days postinfection by Histopathological analysis; assay type: organism-based, Blood vessel; parameters: dose 5 mg/kg, route intraperitoneal; conditions: in vivo, 2880 h; in short: as §2
Trypanosoma cruzi [7] = assay: Trypanosomicidal activity against Trypanosoma cruzi epimastigotes assessed as inhibition of acetate metabolite excretion after 96 hrs by NMR analysis; assay type: functional
In short: (§4)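 Epimastigotes (5 × 10^5 cells/mL) exposed to IC25 of compound for 96 h at 28 °C; supernatant after centrifugation analysed by 1H NMR with DSS reference, compared against untreated cultures.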

Mus musculus [8] = assay: Toxicity in BALB/c mouse liver infected with Trypanosoma cruzi assessed as hepatic destruction in portal tracts at 5 mg/kg, ip after 120 days postinfection by Histopathological analysis; assay type: organism-based; parameters: dose 5 mg/kg, route intraperitoneal; conditions: in vivo, 2880 h; in short: as §2
Mus musculus [9] = assay: Toxicity in BALB/c mouse liver infected with Trypanosoma cruzi assessed as intestinal hemorrhage at 5 mg/kg, ip after 120 days postinfection by Histopathological analysis; assay type: organism-based; parameters: dose 5 mg/kg, route intraperitoneal; conditions: in vivo, 2880 h; in short: as §2
Mus musculus [10] = assay: Toxicity in BALB/c mouse liver infected with Trypanosoma cruzi assessed as delocalized hepatic destruction at 5 mg/kg, ip after 120 days postinfection by Histopathological analysis; assay type: organism-based; parameters: dose 5 mg/kg, route intraperitoneal; conditions: in vivo, 2880 h; in short: as §2
Trypanosoma cruzi [11] = assay: Antitrypanosomal activity against Trypanosoma cruzi infected in BALB/c mouse assessed as reduction in anti-organism antibody at 1 mg/kg, ip dosed for 5 days measured on day 40 to 120 post infection; assay type: functional, organism-based; parameters: dose 1 mg/kg
In short: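 Infected female BALB/c mice given 1 mg/kg/day ip for 5 days. Serum (1:50 in PBS) on days 40 and 120 tested by ELISA against excreted epimastigote Fe-SOD antigen; absorbance 490 nm, cutoff = negative-control mean + 3 SD; change is day-120 minus day-40 absorbance.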

Trypanosoma cruzi [12] = assay: Trypanosomicidal activity against Trypanosoma cruzi infected in Vero cells assessed as reduction in amastigotes per infected Vero cells after 6 days by Giemsa staining method; assay type: functional; parameters: scale not given: the % may be the effect or the level left
Trypanosoma cruzi [13] = assay: Trypanosomicidal activity against Trypanosoma cruzi SN3 anexic amastigote after 48 hrs by hemocytometric analysis; assay type: functional, organism-based; conditions: SN3, 48 h
In short: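 Axenic amastigotes obtained from epimastigotes after 3 days in supplemented M199 (10% FCS, pH 5.4, 37 °C).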

Trypanosoma cruzi [14] = assay: Trypanosomicidal activity against Trypanosoma cruzi infected in Vero cells assessed as reduction in rate of infection after 10 days by Giemsa staining method; assay type: functional; parameters: scale not given: the % may be the effect or the level left; in short: as §3
Mus musculus [15] = assay: Toxicity in BALB/c mouse liver infected with Trypanosoma cruzi assessed as necrotic cells in portal tracts at 5 mg/kg, ip after 120 days postinfection by Histopathological analysis; assay type: organism-based; parameters: dose 5 mg/kg, route intraperitoneal; conditions: in vivo, 2880 h; in short: as §2
Trypanosoma cruzi [16] = assay: Antitrypanosomal activity against Trypanosoma cruzi infected in BALB/c mouse assessed as survival rate at 1 mg/kg, ip dosed for 5 days; assay type: functional; conditions: 120 h, route intraperitoneal
In short: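 Female BALB/c mice were infected with trypomastigotes of T. cruzi SN3 strain (Colombian R. prolixus isolate). Dosing was ip at 1 mg/kg/day for 5 consecutive days, on days 5–10 postinfection. Controls were infected mice given vehicle only, plus uninfected groups. Mortality was followed over the acute phase (first 30 days) and the chronic phase (days 40–120 postinfection).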

Trypanosoma cruzi [17] = assay: Trypanosomicidal activity against Trypanosoma cruzi epimastigotes assessed as distorted shape of protozoan cells by TEM analysis; assay type: functional, organism-based
[18] = Selectivity index, ratio of IC50 for Vero cells to IC50 for Trypanosoma cruzi intracellular amastigote infected in Vero cells; assay type: toxicity, cell-based; conditions: monkey; read-out: Ratio IC50
Trypanosoma cruzi [19] = assay: Trypanosomicidal activity against Trypanosoma cruzi SN3 epimastigote after 72 hrs by hemocytometric analysis; assay type: functional, organism-based; conditions: SN3, 72 h
In short: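 Exponential-phase SN3 epimastigotes (Grace's medium, 10% FBS, 28 °C) seeded at 5 × 10^4 parasites/well with compounds dissolved in MTL at 1, 10, 25, 50, 100 μM.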

[20] = Selectivity index, ratio of IC50 for Vero cells to IC50 for Trypanosoma cruzi epimastigote; assay type: toxicity, cell-based; conditions: monkey, Vero cells versus Trypanosoma cruzi epimastigotes; read-out: Ratio IC50
Vero = assay: Cytotoxicity against African green monkey Vero cells assessed as cell viability after 72 hrs by flow cytometric analysis; assay type: cell-based; conditions: Chlorocebus sabaeus
In short: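 Vero cells grown in RPMI with 10% inactivated FBS at 37 °C, 5% CO2, seeded at 1 × 10^5 cells/mL, grown 2 days, then exposed to 1–100 μM compound for 72 h. Viability measured by flow cytometry; IC50 by linear regression.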

Trypanosoma cruzi [21] = assay: Inhibition of Trypanosoma cruzi epimastigotes Fe-SOD at 50 ug/ml by NBT reduction assay
In short: (§5)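 Enzyme from epimastigotes grown without FBS (excreted Fe-SOD), sonicated in STE buffer pH 7.8, centrifuged, supernatant protein by Bradford; human erythrocyte CuZn-SOD for comparison. NBT reduction by superoxide (Beyer–Fridovich): methionine, NBT, Triton X-100, riboflavin, homogenate plus compound; A560 read before and after 10 min UV illumination with stirring. Five separate determinations; Newman–Keuls test against control.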

Trypanosoma cruzi [22] = assay: Antitrypanosomal activity against Trypanosoma cruzi infected in BALB/c mouse assessed as reduction in trypomastigotes at 1 mg/kg, ip dosed for 5 days measured on day 14 post infection; assay type: functional, organism-based; parameters: dose 1 mg/kg; in short: as §1
Trypanosoma cruzi [23] = assay: Trypanosomicidal activity against Trypanosoma cruzi epimastigotes assessed as intense vacuolization of protozoan cells by TEM analysis; assay type: functional, organism-based
[24] = Selectivity index, ratio of IC50 for Vero cells to IC50 for Trypanosoma cruzi anexic amastigote; assay type: toxicity, cell-based; conditions: monkey, Vero cells versus Trypanosoma cruzi axenic amastigotes; read-out: Ratio IC50
[25] = molecular target: Superoxide dismutase [Cu-Zn], SOD1 (Homo sapiens) (UniProt P00441); assay: Activity of human erythrocyte Cu-Zn SOD by NBT reduction assay
Trypanosoma cruzi [26] = assay: Trypanosomicidal activity against Trypanosoma cruzi epimastigotes assessed as very electron dense protozoan cells by TEM analysis; assay type: functional, organism-based
Trypanosoma cruzi [27] = assay: Inhibition of Trypanosoma cruzi epimastigotes Fe-SOD at 25 ug/ml by NBT reduction assay; in short: as §5
Trypanosoma cruzi [28] = assay: Trypanosomicidal activity against Trypanosoma cruzi epimastigotes assessed as inhibition of succinate metabolite excretion after 96 hrs by NMR analysis; assay type: functional; in short: as §4
[29] = Inhibition of Trypanosoma cruzi epimastigotes Fe-SOD by NBT reduction assay; in short: as §5
Trypanosoma cruzi [30] = assay: Trypanosomicidal activity against Trypanosoma cruzi epimastigotes assessed as reservosomes in cytoplasm by TEM analysis; assay type: functional, organism-based
Trypanosoma cruzi [31] = assay: Trypanosomicidal activity against Trypanosoma cruzi epimastigotes assessed as inhibition of L-lactate metabolite excretion after 96 hrs by NMR analysis; assay type: functional; in short: as §4
[32] = Selectivity ratio of IC50 for Trypanosoma cruzi epimastigotes Fe-SOD to IC50 for human erythrocyte Cu-Zn SOD
Trypanosoma cruzi [33] = assay: Trypanosomicidal activity against Trypanosoma cruzi epimastigotes assessed as altered nucleus by TEM analysis; assay type: functional, organism-based
Trypanosoma cruzi [34] = assay: Inhibition of Trypanosoma cruzi epimastigotes Fe-SOD at 10 ug/ml by NBT reduction assay; in short: as §5

Sequence of Superoxide dismutase [Cu-Zn], SOD1 (Homo sapiens) (P00441 whole entry, looked up): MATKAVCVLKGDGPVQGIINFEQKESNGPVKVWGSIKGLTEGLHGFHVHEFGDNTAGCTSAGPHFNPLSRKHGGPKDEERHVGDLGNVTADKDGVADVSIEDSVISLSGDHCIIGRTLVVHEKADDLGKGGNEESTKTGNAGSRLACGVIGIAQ

inhibition (Trypanosoma cruzi [21]) | SMILES | Activity (Trypanosoma cruzi [1]) | Activity (Mus musculus [2]) | IC50 (Trypanosoma cruzi [3]) | Activity (Mus musculus [4]) | Activity (Trypanosoma cruzi [5]) | Activity (Mus musculus [6]) | inhibition (INH) (Trypanosoma cruzi [7]) | Activity (Mus musculus [8]) | Activity (Mus musculus [9]) | Activity (Mus musculus [10]) | Activity (Trypanosoma cruzi [11]) | Activity (Trypanosoma cruzi [12]) | IC50 (Trypanosoma cruzi [13]) | Activity (Trypanosoma cruzi [14]) | Activity (Mus musculus [15]) | selectivity ratio [18] | IC50 (Trypanosoma cruzi [19]) | selectivity ratio [20] | IC50 (Vero) | also measured
– | O=C(Cn1ccnc1[N+](=O)[O-])NCc1ccccc1 [BENZNIDAZOLE] | 26% | Toxic | 23.3 µM | Non-toxic | 46% | Non-toxic | -6% | Toxic | Toxic | Toxic | Active | 13% | 18.9 µM | 23% | Toxic | – | – | – | – | survival at 1 mg/kg (Trypanosoma cruzi [16]): 80%
98% | Cl.c1c2n[nH]c1CNCCN1CCNCc3cc(n[nH]3)CNCCN(CCNC2)CCNCc2cc([nH]n2)CNCC1 | 53% | Non-toxic | 6.2 µM | Non-toxic | 70% | Non-toxic | 22% | Toxic | Non-toxic | Non-toxic | Active | 50% | 7.2 µM | 74% | Non-toxic | 24 | 1.3 µM | 115 | 149 µM | Activity (Trypanosoma cruzi [17]): Active; Activity (Trypanosoma cruzi [22]): Active; Activity (Trypanosoma cruzi [23]): Active; selectivity ratio [24]: 20.7; Activity [25]: 23.4 U/mg; Activity (Trypanosoma cruzi [26]): Active; inhibition (Trypanosoma cruzi [27]): 70%; inhibition (INH) (Trypanosoma cruzi [28]): 7%; IC50 [29]: 30.8 µM
98% | Cl.Cn1nc2cc1CNCCNCCNCc1cc(n(C)n1)CNCCNCCNC2 | 39% | Non-toxic | 6.5 µM | Non-toxic | 64% | Toxic | 15% | Non-toxic | Non-toxic | Non-toxic | Active | 42% | 8.8 µM | 80% | Non-toxic | 27.5 | 1.3 µM | 137 | 178 µM | Activity (Trypanosoma cruzi [30]): Active; inhibition (INH) (Trypanosoma cruzi [31]): 58%; Activity (Trypanosoma cruzi [22]): Active; Activity (Trypanosoma cruzi [23]): Active; selectivity ratio [24]: 20.3; Activity [25]: 23.4 U/mg; Ratio IC50 [32]: 23; inhibition (Trypanosoma cruzi [27]): 70%; Activity (Trypanosoma cruzi [33]): Active; inhibition (INH) (Trypanosoma cruzi [28]): 70%; IC50 [29]: 4.2 µM; inhibition (Trypanosoma cruzi [34]): 75%
